Assay results from ChEMBL document CHEMBL1134485, “Diguanidino and "reversed" diamidino 2,5-diarylfurans as antimicrobial agents” (2001).
Values after ≈ are worked out from the molar mass of the structure shown.

Tests used:
[1] = tested on: Aspergillus fumigatus; assay: In vitro minimum fungicidal concentration required to inhibit Aspergillus fumigatus(MFC); assay type: functional
Procedure, shortened: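 Mould MFC: 100 µL aliquots from macrodilution tubes (RPMI 1640/MOPS pH 7.0, 0.5 × 10³ to 2.5 × 10³ CFU/mL conidial inoculum, 30 °C, 48-72 h, drug 100 to 0.09 µg/mL) showing complete growth inhibition plated on Sabouraud agar; MFC taken as lowest drug concentration giving three or fewer colonies.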

[2] = tested on: Aspergillus fumigatus; assay: In vitro antimicrobial activity against Aspergillus fumigatus (MIC); assay type: functional
[3] = tested on: Candida albicans; assay: In vitro minimum fungicidal concentration against Candida albicans.; assay type: functional
Procedure, shortened: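 Yeast MFC: after broth macrodilution (RPMI 1640/MOPS pH 7.0, 0.5 × 10³ to 2.5 × 10³ CFU/mL, 35 °C, 48 h or 72 h for C. neoformans, drug 100 to 0.09 µg/mL), 100 µL from tubes with complete inhibition plated on Sabouraud agar; lowest concentration yielding three or fewer colonies recorded.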

[4] = tested on: Candida albicans; assay: In vitro minimum inhibitory concentration against Candida albicans.; assay type: functional
[5] = tested on: Mycobacterium tuberculosis; assay: In vitro minimum inhibitory concentration required to inhibit Mycobacterium tuberculosis; assay type: functional
Procedure, shortened: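 M. tuberculosis H37Rv grown in BACTEC 12B medium; fluorometric broth microdilution (Microplate Alamar Blue Assay). […] MIC = lowest concentration reducing relative fluorescence units by ≥90% relative to control culture. Testing done by TAACF.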

[6] = tested on: Nucleic Acid
[7] = tested on: Nucleic Acid; remark: listed apart in the source
[8] = tested on: Aspergillus fumigatus; assay: Antimicrobial activity against Aspergillus fumigatus (MIC); assay type: functional

Compound	MFC [1] [µg/mL]	MIC [2] [µg/mL]	MFC [3] [µg/mL]	MIC [4] [µg/mL]	MIC [5] [µg/mL]	ΔTm [6]	ΔTm [7]	MIC [8] [µg/mL]
Cl.Cl.N=C(N)Nc1ccc(-c2ccc(-c3ccc(NC(=N)N)cc3)o2)cc1	> 100	100	25	12.5	3.13	21.6	10.8	
Cl.Cl.N=C(Nc1ccc(-c2ccc(-c3ccc(NC(=N)c4ccccc4)cc3)o2)cc1)c1ccccc1			50	25	1.56	28.6	15	
N=C(Nc1ccc(-c2ccc(-c3ccc(NC(=N)c4ccccn4)cc3)o2)cc1)c1ccccn1					1.56 (≈ 3.4 µM)	19.6	7.5	
COc1cc(NC(=N)N)ccc1-c1ccc(-c2ccc(NC(=N)N)cc2OC)o1.Cl.Cl	100		100	10	16	15.2	2.8	100
Cc1cc(NC(=N)N)ccc1-c1ccc(-c2ccc(NC(=N)N)cc2C)o1.Cl.Cl	33.4		2.08	1.04	≤ 1	17.8	6.9	33.4
